According to ChEMBL document CHEMBL1121715, “New antiarrhythmic agents. 4. 1'-(Aminoalkyl)-1,2,3,4-tetrahydronaphthalene-1-spiro-3'-pyrrolidine-2',5'-dione derivatives” (J Med Chem, 1981):
Values joined by “and” are separate entries in the source; they are usually repeats but may differ in a detail not shown here. Equal values may be shown once.

How the values were obtained:
Canis familiaris [1] = test: Ventricular rate was measured in anesthetized dog at 0.042d dose; format: functional, Canis lupus familiaris, Heart; settings: in the assay text read “unanesthetized dog” for “anesthetized dog”
Outline: (§1)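 Adult female dogs (6.7–14.5 kg) had two-stage ligation of the left anterior descending coronary artery the day before testing. After control ventricular rate, % ectopic beats and mean arterial pressure were recorded, the drug (HCl salt, isotonic solution) was infused iv without anesthesia at 0.1, 0.5 or 1.0 (mg/kg)/min, mostly 0.5. Infusion continued until the arrhythmia was abolished or cardiovascular/CNS toxicity appeared. Cumulative dose is given in mmol/kg; toxicity included convulsion and P-R prolongation ≥25%.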

Canis familiaris [2] = test: Ventricular rate was measured in anesthetized dog at 0.084 dose; format: functional, Canis lupus familiaris, Heart; settings: in the assay text read “unanesthetized” for “anesthetized”
Outline: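 Adult female dogs (6.7–14.5 kg) had ventricular arrhythmias from two-stage ligation of the left anterior descending coronary artery the day before. Ventricular rate (bpm) was read at maximal antiarrhythmic effect against cumulative dose.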

Mus musculus [3] = species on record: Mus musculus; test: Percentage toxicity measured as loss of righting reflex.; format: organism-based; settings: in vivo
Outline: (§2)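 Mice (groups of 10) were dosed sc with drug in 0.9% saline and watched for 20 min for overt toxicity (ataxia, convulsions, loss of righting reflex, death) before chloroform exposure.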

Canis familiaris [4] = species on record: Canis familiaris; test: MABP value was measured in […] at 0.084 dose; format: functional, Canis lupus familiaris; outline: as §1
Canis familiaris [5] = test: MABP value was measured in anesthetized dog at 0.056 dose; format: functional, Canis lupus familiaris; settings: in the assay text read “unanesthetized dog” for “anesthetized dog”; outline: as §1
Canis familiaris [6] = test: MABP value was measured in anesthetized dog at 0.042 dose; format: functional, Canis lupus familiaris
Canis familiaris [7] = test: % ectopic beats was measured in unanesthetized dog at 0.056 dose
Canis familiaris [8] = test: Blood level was measured in anesthetized dog at 0.042 dose; format: functional, Canis lupus familiaris
Canis familiaris [9] = species on record: Canis familiaris; test: Nature of toxicity was expressed; convulsion; format: organism-based, Canis lupus familiaris; settings: dog, in vivo; outline: as §1
Mus musculus [10] = test: Protection against chloroform induced arrhythmias in mice after subcutaneous administration at 100 mg/kg dose.; format: functional
Outline: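 Groups of 10 unanesthetized mice got sc injection of drug in 0.9% saline. After 20 min observation they were placed one by one in chloroform-vapor-saturated air. When breathing stopped, the thorax was opened and the heart inspected by eye; coordinated ventricular contractions counted as protected.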

Canis familiaris [11] = test: Ventricular rate was measured in anesthetized dog at 0.042 dose; format: functional, Canis lupus familiaris, Heart; settings: in the assay text read “unanesthetized dog” for “anesthetized dog”; outline: as §1
[12] = Percentage toxicity measured as death of mice.; format: organism-based; design: concentration or dose not given beside the values; settings: mouse, in vivo; read-out: Death
Canis familiaris [13] = test: % ectopic beats was measured in unanesthetized dog at 0.084 dose
Mus musculus [14] = species on record: Mus musculus; test: Percentage toxicity measured as convulsions.; format: organism-based; settings: in vivo; outline: as §2
Canis familiaris [15] = test: % ectopic beats was measured in anesthetized dog at 0.038 dose; format: functional, Canis lupus familiaris, Heart; settings: in the assay text read “unanesthetized” for “anesthetized”
Outline: (§3)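 Adult female dogs (6.7–14.5 kg) had the left anterior descending coronary artery ligated in two stages the day before testing. Dogs were unanesthetized. Ectopic beats (% of ventricular rate) and mean arterial pressure were read at maximal antiarrhythmic effect against the cumulative dose.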

Canis familiaris [16] = test: Blood level was measured in anesthetized dog at 0.084 dose; format: functional, Canis lupus familiaris
Canis familiaris [17] = species on record: Canis familiaris; test: (§4) The dose at which toxicity was measured; format: organism-based, Canis lupus familiaris; design: unit: mmol/kg; settings: dog, in vivo; outline: as §1
Canis familiaris [18] = species on record: Canis familiaris; test: as §4; format: organism-based, Canis lupus familiaris; settings: dog, in vivo; outline: as §1
Canis familiaris [19] = test: Ventricular rate was measured in anesthetized dog at 0.038 dose; format: functional, Canis lupus familiaris, Heart; settings: in the assay text read “unanesthetized dog” for “anesthetized dog”; outline: as §1
Canis familiaris [20] = test: Ventricular rate was measured in anesthetized dog at 0.056 dose; format: functional, Canis lupus familiaris, Heart; settings: in the assay text read “unanesthetized dog” for “anesthetized dog”; outline: as §1
Mus musculus [21] = species on record: Mus musculus; test: Percentage toxicity measured as ataxia.; format: organism-based; settings: in vivo; outline: as §2
Canis familiaris [22] = test: MABP value was measured in anesthetized dog at 0.038 dose; format: functional, Canis lupus familiaris; settings: in the assay text read “unanesthetized dog” for “anesthetized dog”; outline: as §3

With `CC(C)Oc1ccc2c(c1)C1(CCC2)CC(=O)N(CCCN(C)C)C1=O` (configuration not stated) the Ventricular rate (Canis familiaris [1]) was 150 beats min-1, the Ventricular rate (Canis familiaris [2]) was 138 beats min-1 and the “Loss of righting reflex” value (Mus musculus [3]) was 10%. The MABP (Canis familiaris [4]) was 125 mmHg, the MABP (Canis familiaris [5]) was 110 mmHg and the MABP (Canis familiaris [6]) was 90 mmHg and 100 mmHg. For the same compound, the Ectopic beats (Canis familiaris [7]) was 5%, the Blood level (Canis familiaris [8]) was 0.013 uM ml-1 and the Nature (Canis familiaris [9]) was “convulsion”. The Protection (Mus musculus [10]) was 50%, the Ventricular rate (Canis familiaris [11]) was 165 beats min-1 and the mortality [12] was 0%. It also gave an Ectopic beats (Canis familiaris [13]) of 15%, a Convulsion (Mus musculus [14]) of 0% and an Etopic beats (Canis familiaris [15]) of 2%. The Blood level (Canis familiaris [16]) was 0.021 uM ml-1, the Cumulative dose (Canis familiaris [17]) was 0.077 and 0.133 and the Cumulative dose (Canis familiaris [18]) was 0.066. For the same compound, the Ventricular rate (Canis familiaris [19]) was 120 beats min-1, the Ventricular rate (Canis familiaris [20]) was 171 beats min-1 and the Ataxia (Mus musculus [21]) was 100%. It also gave an MABP (Canis familiaris [22]) of 75 mmHg.
